Active and inactive are the calls of the source.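 The calls were made as follows: active = IC50 at or below 1 µM; inactive = the rest.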
Molecular target: Protein-arginine deiminase type-4 (Homo sapiens) (UniProt Q9UM07)
Assay: PAD4 enzyme inhibition potency, late-stage follow-up, biochemical, BAEE substrate, citrulline absorbance, 0-60 µM range (AID 588422)
Conditions: recombinant PAD4, BAEE citrulline colorimetric absorbance
Outline: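 System: recombinant PAD4 / Quantity: PAD4 enzyme at 0.2 µM / Also added: BAEE substrate at 10 mM / Compound dosing: 7-point dilution series, 0 to 60 µM final / Schedule: Enzyme–compound preincubation 15 min at 37 °C, then 15 min BAEE reaction / Detection: citrulline colour reaction, A540 / Replication: duplicate measurements per concentration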

Sequence of Protein-arginine deiminase type-4 (Homo sapiens) (Q9UM07 whole entry, looked up): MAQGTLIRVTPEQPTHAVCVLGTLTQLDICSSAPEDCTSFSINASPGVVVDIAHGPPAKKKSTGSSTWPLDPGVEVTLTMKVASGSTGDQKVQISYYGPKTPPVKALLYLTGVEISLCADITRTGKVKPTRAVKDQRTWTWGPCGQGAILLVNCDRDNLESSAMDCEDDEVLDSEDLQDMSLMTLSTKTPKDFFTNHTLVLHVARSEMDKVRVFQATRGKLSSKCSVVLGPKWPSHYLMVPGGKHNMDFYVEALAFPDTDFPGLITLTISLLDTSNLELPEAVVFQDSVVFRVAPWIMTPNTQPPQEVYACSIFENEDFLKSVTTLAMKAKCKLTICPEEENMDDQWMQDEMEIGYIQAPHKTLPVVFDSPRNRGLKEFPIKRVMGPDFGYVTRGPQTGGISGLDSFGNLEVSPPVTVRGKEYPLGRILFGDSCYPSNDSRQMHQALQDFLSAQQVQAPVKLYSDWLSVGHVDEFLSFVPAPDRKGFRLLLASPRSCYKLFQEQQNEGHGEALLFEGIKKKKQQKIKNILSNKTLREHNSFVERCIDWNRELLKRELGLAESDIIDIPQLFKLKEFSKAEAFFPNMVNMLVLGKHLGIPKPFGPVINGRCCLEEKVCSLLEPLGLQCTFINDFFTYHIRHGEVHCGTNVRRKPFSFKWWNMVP

IC50: inactive
SMILES: COC(=O)c1cccc(-c2ccc3c(n2)C(=O)C(Br)=CC3=O)n1

Source: PubChem BioAssay AID588422 (The Scripps Research Institute Molecular Screening Center, 2011)
